697 NFkB inh: inhibitors of PMA/ionomycin-induced NF-kB reporter, 697 cells, primary screen, B-cell NF-kB inhibitor project, cell-based, luminescence, uHTS | AID 435022, 2010 | inhibition, % at 4 µM | 697 B-cell NF-kB luciferase reporter, 16 h | 0.33% of 330,000 active; in the data active means inhibition above about 35%
TAG inh: inhibitors of triacylglycerol accumulation, primary screen, cell-based, uHTS, fluorescence, H9c2. H9c2 cells, Nile Red lipid (TAG) fluorescence; cells loaded with 200 µM oleic acid. inhibition, % at 12.5 µM. 0.66% of 230,000 active;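 active means pattern-corrected inhibition of lipid staining of at least 50% with the nuclear-stain viability signal not falling by more than 50%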
APP transl inh: inhibitors of APP translation via 5'UTR reporter, primary screen, APP 5'UTR luciferase, SH-SY5Y cells; SH-SY5Y APP 5'UTR-luciferase reporter, luminescence; inhibition, % at 2 µM; 0.82% of 190,000 active; AID 1285, 2008;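 active means inhibition above a set limit, derived from the sample mean plus 3 SD, cut at about 45% in these data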
Lipid droplet: inhibitors of hepatocyte lipid droplet formation, primary screen, imaging, high-throughput imaging, BODIPY stain | 0.4% of 240,000 active | AML12 mouse hepatocytes, oleate lipid droplets | inhibition, % at 6.5 µM | AID 1656, 2009;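 active means lipid droplet intensity inhibited by at least 50%, with more than 500 cells counted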
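Test system: AML12 mouse liver cells; schedule: overnight exposure; technique: high-content imaging of BODIPY-stained droplets and DAPI nuclei; read-out: % inhibition of corrected integrated BODIPY droplet signal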
Jurkat NFkB inh: inhibitors of induced NF-kB luciferase reporter, primary screen, TCR NF-kB activation inhibitor project, cell-based, luminescence, uHTS; 0.53% of 330,000 active; Jurkat, PMA/ionomycin-induced NF-kB luciferase reporter; AID 435003, 2010; inhibition, % at 4 µM; in the data active means inhibition above about 50%
aSyn 5UTR inh: MLPCN primary screen, SNCA 5' untranslated region | alpha-synuclein 5'UTR reporter, inhibitor activity | inhibition, % (tested at 7.5 µM) | 0.82% of 300,000 active | AID 1813, 2009; in the data active means inhibition above about 60%;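 further: H4 neuroglioblastoma cells stably carrying SNCA 5'UTR luciferase fusion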
Hep lipid conf: hepatocyte lipid droplet accumulation inhibitors, confirmation, imaging, AML12 mouse hepatocytes, single concentration, high-content; BODIPY lipid droplet imaging; droplets induced with 100 µM oleic acid; 65% of 870 active; inhibition, % at 5.2 µM; shares compounds with Lipid droplet; AID 463183, 2010;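 active means inhibition of lipid droplet metric at least 50%, with more than 300 cells in each of four replicates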
AML12 cytotox: AML12 hepatocyte cytotoxicity, counter-screen for hepatic lipid droplet formation project, imaging, DAPI nuclear morphology imaging. shares compounds with Lipid droplet. AML12 mouse hepatocytes; active compounds read high; cells fed 100 µM oleate overnight. z-score at 5 µM. 3% of 870 active. AID 463200, 2010; in the data active means z-score above about 6.3;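 further: compound exposure lasted overnight at 37 °C before fixation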
AML12 tox ATP: AML12 hepatocyte cytotoxicity, confirmation, cytotoxicity control for hepatic lipid droplet formation project, cell-based, single concentration. shares compounds with Lipid droplet. AID 463219, 2010. 530 tested, under 10 active. AML12 mouse hepatocyte viability, ATP luminescence; cells loaded with 100 µM oleic acid. cytotoxicity, % at 50 µM;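 active means cytotoxicity above 50% in each of four replicates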;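 further: compound exposure lasted overnight at 37 °C before the ATP read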
Hits are given with their value; – = inactive; · = no result given. Most compounds without a hit are left out; they make up all but 1.9% or so of the library.

SMILES | 697 NFkB inh | TAG inh | APP transl inh | Lipid droplet | Jurkat NFkB inh | aSyn 5UTR inh | Hep lipid conf | AML12 cytotox | AML12 tox ATP
CCOC(=O)Cn1c(S(=O)(=O)Cc2ccc(F)cc2)nc(-c2ccccc2)c1-c1ccccc1 | – | · | – | · | – | – | · | · | ·
COc1ccc(NC(=O)Cc2c(C)n(C(=O)c3ccc(Cl)cc3)c3ccc(OC)cc23)cc1 | – | – | – | 83 | – | – | 98 | – | ·
O=c1c2cn(Cc3ccc(F)cc3)c3ccccc3c-2nn1Cc1ccc(F)cc1 | – | · | · | – | – | – | · | · | ·
COc1cc(/C(C)=N/NC(=S)NC(C)C)cc(OC)c1OC | – | – | – | – | – | – | · | · | ·
COc1ccc(C(O)c2ncc(-c3ccccc3Cl)[nH]2)cc1F (stereo unspecified) | · | – | · | · | · | · | · | · | ·
COc1ccc2c(c1)C1C=CCC1C(c1cc3c(cc1Br)OCO3)N2 (stereo unspecified) | – | – | – | · | – | – | · | · | ·
CCOc1ccc(CN(C)C(=O)CNC(=O)c2ccc(Br)o2)cc1OC | – | · | · | 80 | – | – | 85 | – | –
COc1cc2c3nnc(-c4ccc(F)cc4)c-3cn(Cc3cccc(C)c3)c2cc1OC | – | – | – | 54 | – | – | – | – | ·
CCc1ccc(C(=O)CSc2nc3cc(S(=O)(=O)N4CCOCC4)ccc3n2CC)cc1 | – | · | – | 115 | – | – | – | – | ·
CCCC(=O)Nc1ccc2oc(-c3ccncc3)nc2c1 | – | · | – | · | – | – | · | · | ·
O=C1CN(C(=O)CN2CCN(S(=O)(=O)c3ccccc3)CC2)c2ccccc2N1 | · | – | · | · | · | · | · | · | ·
CC(C)Oc1ccc(C(=O)Nc2ccc(N3CCN(C(=O)c4ccco4)CC3)cc2)cc1 | – | · | · | 69 | – | – | – | – | –
Cc1ccccc1P(=O)(c1ccccc1)c1ccccc1C | · | – | · | · | · | · | · | · | ·
COc1cc2cnc(C3=CCCCC3)cc2cc1OC | – | – | · | · | – | · | · | · | ·
c1ccc(N2CCN(Cc3ccnc4ccccc34)CC2)cc1 | – | · | – | – | – | – | · | · | ·
COc1ccc(Nc2nc(-c3ccc(OC)cc3)cs2)cc1 | – | – | – | – | – | – | · | · | ·
Cc1ccc(C(C)C)cc1S(=O)(=O)NC1CC(C)(C)NC(C)(C)C1 | – | – | · | – | – | – | · | · | ·
COc1ccc2c(c1OC)C(=O)N(c1cccc(C)c1)C2 | – | – | – | – | – | – | · | · | ·
O=c1[nH]cnc2c1cnn2Cc1ccccc1Cl | – | · | · | – | – | – | · | · | ·
CCc1c(C#N)c(SCCC(=O)Nc2cccc(OC)c2)nc2c1C(=O)CC(C)(C)C2 | – | – | – | 58 | – | – | 101 | – | –
CCOc1ccccc1Nc1nnc(SC(C)C(=O)Nc2nc(-c3ccccc3)cs2)s1 (stereo unspecified) | – | · | – | 75 | – | – | 105 | – | –
O=C(NCCC1CCCCN1S(=O)(=O)c1ccc(F)cc1)C(=O)NCc1ccncc1 (stereo unspecified) | – | – | · | · | – | – | · | · | ·
CC12CCC(C(=O)NCc3ccccc3Cl)(CC1=O)C2(C)C (stereo unspecified) | – | – | – | – | – | – | · | · | ·
CCOc1cc(C(=O)Nc2ccc(N3CCN(S(C)(=O)=O)CC3)cc2)cc(OCC)c1OCC | – | – | – | 61 | – | – | 93 | – | –
C/C=C(/C)C(=O)O[C@@H]1[C@H](OC(=O)C=C(C)C)c2c(ccc3ccc(=O)oc23)OC1(C)C | – | – | – | 54 | – | – | – | – | ·
SMILES | 697 NFkB inh | TAG inh | APP transl inh | Lipid droplet | Jurkat NFkB inh | aSyn 5UTR inh | Hep lipid conf | AML12 cytotox | AML12 tox ATP
Nc1c(Cl)ncnc1N/N=C/c1ccnc2ccccc12 | – | · | – | – | – | – | · | · | ·
COC(C/C=C\[C@@H](O)COCc1ccccc1)OC | – | – | · | – | – | – | · | · | ·
Nc1nc(-c2ccc(Cl)cc2)c(N=Nc2ccc(S(=O)(=O)N3CCOCC3)cc2)s1 | – | · | – | 65 | – | – | – | – | ·
COc1c(C)cc(Br)cc1C(=O)Nc1cccc(NC(=O)c2ccco2)c1 | – | · | – | 60 | – | – | 97 | – | –
COc1ccc(N=C2C(=Nc3ccc(OC)cc3)N(c3ccc(OC)cc3)C(=S)N2C)cc1 | – | · | – | 58 | – | – | 109 | – | –
O=C(NC1CCCc2c1cnn2-c1cc(F)cc(F)c1)c1ccccn1 (stereo unspecified) | – | – | · | 64 | – | – | 100 | – | –
COc1ccc(C(C)=O)cc1CSc1nnc(Nc2ccc(C)cc2C)s1 | – | – | – | 90 | – | – | – | – | ·
CCCC(=O)Nc1cccc(C(=O)Nc2ccccc2OCC)c1 | – | · | – | 73 | – | – | 99 | – | ·
Cc1c(Br)c([N+](=O)[O-])nn1CC(=O)N1CCCc2ccccc21 | – | · | – | – | – | – | · | · | ·
O=[N+]([O-])c1ccc(N2CCN(c3ccccc3)CC2)nc1 | – | · | · | – | – | – | · | · | ·
Cc1ccc2[nH]c3c(N4CCc5ccccc5C4)ncnc3c2c1 | – | – | – | · | – | – | · | · | ·
Cc1cc(C(=O)NC2CCCc3c2cnn3-c2ccc(C)c(C)c2)nc(C)n1 (stereo unspecified) | – | – | · | 58 | – | – | – | – | –
CCc1ccccc1NC(=O)COc1ccc(C(=S)N2CCCC2)cc1 | – | – | – | 55 | – | – | – | – | ·
COc1ccc(C2CC(c3cccs3)=NN2C(=O)c2ccc(Br)o2)cc1 (stereo unspecified) | – | · | – | 83 | – | – | 93 | – | –
Cc1nnc(NC(=O)CSc2nc3ccccc3o2)s1 | – | · | – | – | – | – | · | · | ·
CCC(C)C(NC(=O)c1ccccc1NC(=O)c1ccc(OC)cc1)C(=O)NCc1ccco1 (stereo unspecified) | – | · | – | 70 | – | – | 100 | – | –
C=C(C)c1cccc(C(C)(C)NC(=O)Nc2ccccc2OCC)c1 | – | · | – | 52 | – | – | – | – | ·
